Bioassay records from PubChem BioAssay.
Compounds with a hit are over-represented: about 1.8% of the library has one in this group of screens.
APJ antagonist = antagonists of human apelin receptor APJ, primary screen, CHO-K1 cells, beta-arrestin complementation, luminescence | AID 2521, 2010 | inhibition, % at 20 µM | P35414 | 330,000 compounds, 0.32% hits;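 active = inhibition above about 40% at 20 µM, limit read from the data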;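 also: cells challenged with 10 nM apelin-13 agonist together with compound; plate controls were apelin-13 plus DMSO wells for no effect and DMSO wells lacking apelin-13 for full effect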
CCR6 antag = CCR6 receptor antagonists, primary screen, cell-based, CHO-K1, luminescence, beta-arrestin, uHTS; CHO-K1 CCR6 PathHunter beta-arrestin, CCL20-stimulated; C-C chemokine receptor type 6 (Homo sapiens), P51684; 340,000 compounds, 0.49% hits; inhibition, % at 20 µM; AID 493098, 2011;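 active = compounds whose inhibition of the agonist-driven luminescence signal at 20 µM reaches about 50%, limit read from the data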;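 also: cells stimulated with CCL20 at 14 nM final; plate controls were DMSO with CCL20 for no effect and DMSO without agonist for full effect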
Target sequence (P51684 whole entry, looked up): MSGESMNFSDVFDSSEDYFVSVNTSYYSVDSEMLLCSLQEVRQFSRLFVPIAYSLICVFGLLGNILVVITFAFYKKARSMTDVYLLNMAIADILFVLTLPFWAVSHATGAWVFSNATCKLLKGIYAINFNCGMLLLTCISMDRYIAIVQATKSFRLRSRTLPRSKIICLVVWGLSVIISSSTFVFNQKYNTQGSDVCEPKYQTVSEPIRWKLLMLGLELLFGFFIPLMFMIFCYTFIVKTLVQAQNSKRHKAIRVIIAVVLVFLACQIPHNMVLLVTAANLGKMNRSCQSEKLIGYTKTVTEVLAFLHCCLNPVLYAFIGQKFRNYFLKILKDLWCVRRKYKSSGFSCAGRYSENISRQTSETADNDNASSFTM
APJ agonist = agonists of human apelin receptor APJ, primary screen, CHO-K1 cells, PathHunter beta-arrestin, luminescence. 330,000 compounds, 0.11% hits. 0% DMSO wells, 100% apelin. P35414. activation, % at 20 µM. AID 2520, 2010;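 active = activation more than six SD over the plate average, tested at 20 µM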;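 also: 0% = DMSO alone and 100% = apelin-13 at 10 nM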
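Assay system: CHO-K1 cells stably expressing ProLink-tagged human APJ and arrestin–beta-gal acceptor. Compound dosing: 20 µM single point, 1% DMSO. Times: 16-18 h seeding, 90 min dark compound exposure, 60 min detection. Detection: beta-gal luminescence. Evaluation: APJ–arrestin association signal. Controls: negative DMSO alone, positive Apelin-13 at 10 nM.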
CXCR6 inh = CXCR6 receptor inhibitors, primary screen, cell-based, beta-arrestin, luminescence, CHO-K1 PathHunter, 1536-well; inhibition, % at 20 µM; 360,000 compounds, 0.36% hits; AID 602244, 2012; in the data active = inhibition above about 34%, passing the limit was not always enough;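 also: antagonist mode with CXCL16 agonist at 10 nM final; 0% = 10 nM CXCL16 with DMSO and 100% = unstimulated wells without agonist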
B2AR ag = beta2AR agonists driving receptor internalization, primary screen, cell-based, FAP fluorogen, flow cytometry | Am2.2-beta2AR cells | response, % (concentration not given with the values) | 340,000 compounds, 0.43% hits | Beta-2 adrenergic receptor (Homo sapiens), P07550;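 active = response above a set limit, near 3 SD of response in nonfluorescent compounds, cut at about 42% in these data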
EBI2 antag = EBI2 receptor antagonists, beta-arrestin recruitment, primary screen, cell-based, luminescence, 7a,25-OHC stimulation, uHTS; inhibition, % at 5 µM; 360,000 compounds, 0.81% hits; AID 651636, 2012; 7a,25-OHC stimulated; in the data active = inhibition above about 38%;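 also: enzyme fragment complementation signal reports receptor beta-arrestin coupling in cells; 0% = agonist plus DMSO wells and 100% = wells without agonist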
APJ ag conf = agonists of human apelin receptor APJ, confirmation, cell-based, single concentration, CHO-K1, beta-arrestin, luminescence | 310 compounds, 10% hits | CHO-K1 APJ PathHunter beta-arrestin | shares compounds with APJ agonist | activation, % at 20 µM | AID 2764, 2010;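 active = activation above 40%, taking the highest of four retests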;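 also: plate controls were DMSO wells for no effect and apelin-13 at 10 nM for full effect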
Numbers without * were called inactive; . = not tested or not shown.

SMILES | APJ antagonist | CCR6 antag | APJ agonist | CXCR6 inh | B2AR ag | EBI2 antag | APJ ag conf
N#Cc1c2ccc([N+](=O)[O-])cc2[n+]([O-])n1-c1ccccc1 | -237 | . | 13* | -15 | 15 | -23 | 12
Cc1ccccc1OCC(=O)Nc1cc(S(=O)(=O)N2CCOCC2)ccc1N1CCCC1 | 7 | 11 | -6 | 3 | 11 | -3 | .
N#Cc1ccc(NC(=O)Nc2ccc(Oc3ccc(NC(=O)Nc4ccc(C#N)cc4)cc3)cc2)cc1 | -59 | -14 | 19* | -16 | 4 | -33 | 36
O=C(Nc1ccc(Oc2ccccc2)nc1)C1CCN(Cc2ccco2)CC1 | -9 | 18 | 3 | -5 | -2 | 3 | .
Cc1ccc(C)c(NC(=O)/C(C#N)=C/c2ccc(Sc3nncn3C)c([N+](=O)[O-])c2)c1 | -5 | . | 44* | . | . | . | 37
Cc1cnc(CNC(=O)c2ccc3sc([C@H]4C[C@H](O)[C@@H](CO)O4)nc3c2)cn1 | . | . | . | -9 | . | -5 | .
Cc1ncc(CO)c2c1Oc1nc(-c3ccccc3)nc(SCC(=O)N(C)c3ccccc3)c1C2 | -134 | . | 28* | . | . | . | 23
CCn1nc(NC(=O)C(C)C)c2cc3ccc(C)cc3nc21 | -8 | 3 | 0 | -7 | -1 | 1 | .
Cc1ccc(Nc2nc(NCc3ccco3)c3ccccc3n2)cc1 | -36 | -18 | 14* | -5 | 29 | -22 | 19
O=C(/C=C/c1ccco1)OCC1CCCN2CCCCC12 (configuration not stated) | -21 | 19 | -2 | 2 | 2 | -1 | .
COc1ccccc1NC(=O)COC(=O)Cc1c[nH]c2ccccc12 | 14 | 4 | 0 | -6 | 6 | -6 | .
CC1CCN(S(=O)(=O)c2ccc3nc(N4CCN(c5ccccc5)CC4)ccc3c2)CC1 | -2 | -12 | 53* | . | . | . | 11
CCc1ccccc1NC(=O)CN(C)C(=O)COC(=O)c1ccco1 | 1 | -4 | 0 | 5 | 3 | -4 | .
CCC(C)NC(=O)CSC1=Nc2ccccc2C2=NC(CC(=O)NCc3ccc(F)cc3)C(=O)N12 (configuration not stated) | -16 | 7 | 51* | -4 | -10 | -2 | 8
Cc1cccc(C(=O)OCc2cc(=O)oc3c(C)c(C)ccc23)c1O | 11 | -6 | 24* | 9 | 14 | 8 | 8
Cc1ccc(S(=O)(=O)NC2=C(N3CCN(c4ccccc4F)CC3)C(=O)c3ccccc3C2=O)cc1 | -45 | 37 | -2 | 24 | 4 | -15 | .
O=C(C[C@H]1CC[C@@H]2[C@H](COC[C@@H](O)CN2Cc2cccc(F)c2)O1)NCC1CCCCC1 | . | . | . | . | . | -11 | .
O=C(NC1CCCCC1)c1cc2ccccc2cc1O | -54 | -7 | 13* | -9 | 19 | -8 | 12
O=C(c1cnn2c(C(F)(F)F)cc(-c3cccs3)nc12)N1CCN(Cc2ccccc2)CC1 | -4 | 4 | 30* | -3 | -2 | -2 | 8
COc1cccc(-c2ccc(NC(=O)C3CCCN(Cc4cc(C)[nH]n4)C3)cc2)c1 (configuration not stated) | -2 | 6 | 1 | -5 | 3 | -3 | .
CN(C)S(=O)(=O)c1ccc2c(c1)C(=O)c1cc(S(=O)(=O)N(C)C)ccc1CC2 | -5 | 14 | 1 | 2 | -5 | 12 | .
COc1cc2c(cc1NC(=O)c1cccc([N+](=O)[O-])c1)oc1ccccc12 | -15 | 7 | 42* | -1 | 7 | -31 | 53*
CCOc1cc2[nH]c(=S)n(CCCN3CCOCC3)c(=O)c2cc1OCC | 1 | -1 | 17* | -1 | 7 | 8 | 24
Cc1ccc(Oc2nnc(-c3ccccc3)cc2C#N)cc1 | 10 | -14 | 22* | 0 | 10 | -4 | 21
Cc1cc(C)n2nc(SCC(=O)Nc3c(C)nn(-c4ccccc4)c3C)nc2n1 | 3 | 2 | 39* | 3 | -11 | 2 | 29
SMILES | APJ antagonist | CCR6 antag | APJ agonist | CXCR6 inh | B2AR ag | EBI2 antag | APJ ag conf
CN(C(=O)c1cccc(NC(=O)c2ccccc2)c1)C1CCCCC1 | -13 | -3 | 0 | 2 | -10 | -15 | .
CCN1C(c2ccccc2)=C(c2ccccc2)S/C1=C\C=C1/SC(=S)N(C)C1=O | -90 | -31 | 115* | 0 | -15 | -14 | 292*
COc1ccc(C2(c3ccc(OC)cc3)NC(=O)N(CC(=O)NC3(C#N)CCCCC3)C2=O)cc1 | 1 | 10 | -1 | -7 | 1 | 18 | .
CCOc1cc2[nH]c(=S)n(CCN3CCC(C)CC3)c(=O)c2cc1OCC | -1 | 14 | 27* | -2 | 21 | 0 | 13
COc1ccc(/C(N)=N/OC(=O)c2cccc([N+](=O)[O-])c2C)cc1 | -81 | -17 | 18* | -19 | 10 | 12 | 18
CCOC(=O)C1=C(Cn2cnc3ccccc32)NC(=O)NC1c1cc(C)ccc1C (configuration not stated) | 31 | 13 | 62* | 9 | 0 | -42 | 59*
CSc1ccc(OC2(C)CCN(Cc3ccc4c(c3)OCCO4)C2)cc1 (configuration not stated) | . | . | . | -6 | . | 6 | .
Cc1cccc(NC(=O)CCS(=O)(=O)c2ccc3nc(C)sc3c2)c1 | . | . | . | 1 | . | -4 | .
COc1ccc(/C=N/Nc2cc(C)nc3ccc(OC)cc23)c(OC)c1 | -14 | 10 | 61* | 23 | -2 | -12 | 64*
CS(=O)(=O)c1ccc2nc(NC(=O)Nc3cccc(Cl)c3)sc2c1 | -20 | 7 | 28* | 6 | 22 | -6 | 16
COc1ccc(CNCCC(c2ccccc2)c2ccc(OC(C)C)cc2)cc1OC (configuration not stated) | 19 | 9 | -2 | -23 | 35 | 7 | .
COc1ccc(-c2cc3nc(C)c(CCC(=O)NCc4ccco4)c(C)n3n2)c(OC)c1 | 11 | -3 | -2 | -3 | -5 | 17 | .
COC(=O)c1ccc(-c2cc(CC3(C(=O)OC)CCN(C(=O)OC(C)(C)C)CC3)on2)cc1 | -26 | -10 | 36* | -31 | -3 | -13 | 20
NNc1ccc([N+](=O)[O-])c2[nH][nH]c(=O)c12 | . | . | . | 15 | . | -10 | .
Cc1ccc(-c2nn(-c3ccc(F)cc3)cc2C(=O)N2CCN(C3CCS(=O)(=O)C3)CC2)cc1 (configuration not stated) | 13 | -1 | -2 | 3 | 7 | -5 | .
CCOc1cc2[nH]c(=S)n(CCCC(=O)NCc3ccccn3)c(=O)c2cc1OCC | 8 | 13 | 118* | -2 | -6 | 1 | 29
